ChEMBL document CHEMBL1141689, “Synthesis and biological evaluation of 2-amino-3-(3',4',5'-trimethoxybenzoyl)-6-substituted-4,5,6,7-tetrahydrothieno[2,3-c]pyridine derivatives as antimitotic agents and inhibitors of tubulin polymerization” (Bioorg Med Chem Lett, 2008)

Legend:
[1] = system: K562; assay: Cell cycle arrest in human K562 cells assessed as accumulation at sub G0/G1 phase at 500 nM after 24 hrs using propidium iodide staining by flow cytometry; format: functional
Procedure, shortened: (§1)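 K562 leukaemia cells were cultured 24 h with compound or without compound as a control, then washed once in ice-cold PBS. They were resuspended at 1 × 10^6/mL in hypotonic propidium iodide (50 μg/mL) in 0.1% sodium citrate with 0.03% (v/v) Nonidet P-40 and incubated 30 min. DNA content was read by flow cytometry as single-parameter histograms, and cell-cycle phase distribution was modelled from them.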

[2] = Antiproliferative activity against human Molt4/C8 cells; format: functional, cell-based; conditions: MOLT-4
[3] = system: L1210; assay: Antiproliferative activity against mouse L1210 cells; format: functional, cell-based
[4] = organism: Bos taurus; assay: Displacement of [3H]colchicine from bovine brain tubulin at 5 uM
[5] = system: CCRF-CEM; assay: Antiproliferative activity against human CEM cells; format: cell-based
[6] = system: K562; assay: Cell cycle arrest in human K562 cells assessed as accumulation at S phase at 500 nM after 24 hrs using propidium iodide staining by flow cytometry; format: functional; procedure, shortened: as §1
[7] = system: K562; assay: Cell cycle arrest in human K562 cells assessed as accumulation at G0/G1 phase at 500 nM after 24 hrs using propidium iodide staining by flow cytometry; format: functional; procedure, shortened: as §1
[8] = system: K562; assay: Cell cycle arrest in human K562 cells assessed as accumulation at G2/M phase at 500 nM after 24 hrs using propidium iodide staining by flow cytometry; format: functional; procedure, shortened: as §1
[9] = system: FM3A; assay: Antiproliferative activity against mouse FM3A cells; format: functional, cell-based
[10] = organism: Bos taurus; assay: Displacement of [3H]colchicine from bovine brain tubulin at 1 uM
[11] = system: K562; assay: Cell cycle arrest in human K562 cells assessed as accumulation at sub G0/G1 phase at 70 nM after 24 hrs using propidium iodide staining by flow cytometry; format: functional
[12] = system: K562; assay: Cell cycle arrest in human K562 cells assessed as accumulation at G0/G1 phase at 70 nM after 24 hrs using propidium iodide staining by flow cytometry; format: functional
[13] = system: K562; assay: Cell cycle arrest in human K562 cells assessed as accumulation at S phase at 70 nM after 24 hrs using propidium iodide staining by flow cytometry; format: functional
[14] = Inhibition of tubulin polymerization
[15] = system: K562; assay: Cell cycle arrest in human K562 cells assessed as accumulation at G2/M phase at 70 nM after 24 hrs using propidium iodide staining by flow cytometry; format: functional
[16] = system: K562; assay: Cell cycle arrest in human K562 cells assessed as accumulation at G2/M phase at 80 nM after 24 hrs using propidium iodide staining by flow cytometry; format: functional; procedure, shortened: as §1
[17] = system: K562; assay: Cell cycle arrest in human K562 cells assessed as accumulation at sub G0/G1 phase at 80 nM after 24 hrs using propidium iodide staining by flow cytometry; format: functional; procedure, shortened: as §1
[18] = system: K562; assay: Cell cycle arrest in human K562 cells assessed as accumulation at S phase at 80 nM after 24 hrs using propidium iodide staining by flow cytometry; format: functional; procedure, shortened: as §1
[19] = system: K562; assay: Cell cycle arrest in human K562 cells assessed as accumulation at G0/G1 phase at 80 nM after 24 hrs using propidium iodide staining by flow cytometry; format: functional; procedure, shortened: as §1

## COc1cc(C(=O)c2c(N)sc3cnccc23)cc(OC)c1OC
[1]
  Activity: 14%
[2]
  IC50: 0.34 µM
[3]
  IC50: 0.37 µM
[4]
  Activity: 27%
[5]
  IC50: 1 µM
[6]
  Activity: 27%
[7]
  Activity: 19%
[8]
  Activity: 54%
[9]
  IC50: 0.4 µM

## COc1cc(C(=O)c2c(N)sc3c2CCN(C)C3)cc(OC)c1OC
[2]
  IC50: > 10 µM
[3]
  IC50: > 10 µM
[5]
  IC50: > 10 µM
[9]
  IC50: > 10 µM

## CCCCNC(=O)N1CCc2c(sc(N)c2C(=O)c2cc(OC)c(OC)c(OC)c2)C1
[2]
  IC50: > 10 µM
[3]
  IC50: > 10 µM
[5]
  IC50: > 10 µM
[9]
  IC50: > 10 µM

## CCCOC(=O)N1CCc2c(sc(N)c2C(=O)c2cc(OC)c(OC)c(OC)c2)C1
[2]
  IC50: 0.47 µM
[3]
  IC50: 1.1 µM
[5]
  IC50: 1.2 µM
[9]
  IC50: 1.4 µM

## COc1cc(C(=O)c2c(N)sc3c2CCN(C(=S)NC2CCCCC2)C3)cc(OC)c1OC
[2]
  IC50: 0.75 µM
[3]
  IC50: 1.1 µM
[9]
  IC50: 1.4 µM

## CCN1CCc2c(sc(N)c2C(=O)c2cc(OC)c(OC)c(OC)c2)C1
[2]
  IC50: 1.8 µM
[3]
  IC50: 2.1 µM
[5]
  IC50: 1.7 µM
[9]
  IC50: 1.9 µM

## COc1cc(C(=O)c2c(N)sc3c2CCN(C(=O)OC(C)(C)C)C3)cc(OC)c1OC
[2]
  IC50: > 10 µM
[3]
  IC50: > 10 µM
[5]
  IC50: > 10 µM
[9]
  IC50: > 10 µM

## COc1cc(C(=O)c2c(N)sc3c2CCN(C(=S)NC(C)(C)C)C3)cc(OC)c1OC
[2]
  IC50: > 10 µM
[3]
  IC50: > 10 µM
[5]
  IC50: > 10 µM
[9]
  IC50: > 10 µM

## COc1cc(C(=O)c2c(N)sc3c2CCN(C(=S)NC(C)C)C3)cc(OC)c1OC
[2]
  IC50: > 10 µM
[3]
  IC50: > 10 µM
[5]
  IC50: > 10 µM
[9]
  IC50: > 10 µM

## COc1cc(C(=O)c2c(N)sc3c2CCN(C(=O)NC2CCCCC2)C3)cc(OC)c1OC
[2]
  IC50: > 10 µM
[3]
  IC50: > 10 µM
[5]
  IC50: > 10 µM
[9]
  IC50: > 10 µM

## COc1ccc(/C=C\c2cc(OC)c(OC)c(OC)c2)cc1O [COMBRETASTATIN A4]
[10]
  Activity: 90%
[2]
  IC50: 0.0016 µM
[4]
  Activity: 99%

## COc1cc(C(=O)c2c(N)sc3c2CCN(C(=O)Nc2ccccc2)C3)cc(OC)c1OC
[2]
  IC50: > 10 µM
[3]
  IC50: > 10 µM
[5]
  IC50: > 10 µM
[9]
  IC50: > 10 µM

## COc1cc(C(=O)c2c(N)sc3c2CCN(Cc2ccccc2)C3)cc(OC)c1OC
[2]
  IC50: > 10 µM
[3]
  IC50: > 10 µM
[5]
  IC50: > 10 µM
[9]
  IC50: > 10 µM

## COc1cc(C(=O)c2c(N)sc3c2CCN(C(=O)NCc2ccc(F)cc2)C3)cc(OC)c1OC
[2]
  IC50: > 10 µM
[3]
  IC50: > 10 µM
[5]
  IC50: > 10 µM
[9]
  IC50: > 10 µM

## COc1cc(C(=O)c2c(N)sc3c2CCN(C(=O)OCc2ccccc2)C3)cc(OC)c1OC
[2]
  IC50: 7.5 µM
[3]
  IC50: > 10 µM
[5]
  IC50: 8.3 µM
[9]
  IC50: > 10 µM

## COC(=O)N1CCc2c(sc(N)c2C(=O)c2cc(OC)c(OC)c(OC)c2)C1
[10]
  Activity: 71%
[11]
  Activity: 11%
[12]
  Activity: 34%
[2]
  IC50: 0.045 µM
[3]
  IC50: 0.025 µM
[4]
  Activity: 84%
[5]
  IC50: 0.09 µM
[13]
  Activity: 33%
[14]
  IC50: 0.6 µM
[9]
  IC50: 0.046 µM
[15]
  Activity: 33%

## CCNC(=S)N1CCc2c(sc(N)c2C(=O)c2cc(OC)c(OC)c(OC)c2)C1
[2]
  IC50: 4.8 µM
[3]
  IC50: 6.8 µM
[5]
  IC50: 6.7 µM
[9]
  IC50: 6.9 µM

## CNC(=S)N1CCc2c(sc(N)c2C(=O)c2cc(OC)c(OC)c(OC)c2)C1
[2]
  IC50: 1.6 µM
[3]
  IC50: 4.9 µM
[5]
  IC50: 1.8 µM
[9]
  IC50: 2.8 µM

## COc1cc(C(=O)c2c(N)sc3c2CCN(C(=O)OCC(C)C)C3)cc(OC)c1OC
[2]
  IC50: > 10 µM
[3]
  IC50: > 10 µM
[5]
  IC50: > 10 µM
[9]
  IC50: > 10 µM

## COc1cc(C(=O)c2c(N)sc3ccccc23)cc(OC)c1OC
[10]
  Activity: 25%
[2]
  IC50: 0.073 µM
[3]
  IC50: 0.09 µM
[4]
  Activity: 71%
[5]
  IC50: 0.074 µM
[14]
  IC50: 1.9 µM
[9]
  IC50: 0.1 µM

## COc1cc(C(=O)c2c(N)sc3c2CCN(C(=O)Oc2ccccc2)C3)cc(OC)c1OC
[2]
  IC50: > 10 µM
[3]
  IC50: > 10 µM
[5]
  IC50: > 10 µM
[9]
  IC50: > 10 µM

## COc1cc(C(=O)c2c(N)sc3c2CCN(C(=O)NCc2ccccc2)C3)cc(OC)c1OC
[2]
  IC50: > 10 µM
[3]
  IC50: > 10 µM
[5]
  IC50: > 10 µM
[9]
  IC50: > 10 µM

## CCOC(=O)N1CCc2c(sc(N)c2C(=O)c2cc(OC)c(OC)c(OC)c2)C1
[10]
  Activity: 67%
[16]
  Activity: 40%
[2]
  IC50: 0.29 µM
[3]
  IC50: 0.095 µM
[4]
  Activity: 82%
[5]
  IC50: 0.44 µM
[17]
  Activity: 10%
[14]
  IC50: 0.6 µM
[18]
  Activity: 30%
[19]
  Activity: 30%
[9]
  IC50: 0.057 µM

## COc1cc(C(=O)c2c(N)sc3c2CCN(C(C)=O)C3)cc(OC)c1OC
[2]
  IC50: 1.1 µM
[3]
  IC50: 3.9 µM
[5]
  IC50: 1.4 µM
[9]
  IC50: 1.2 µM

## CCCN1CCc2c(sc(N)c2C(=O)c2cc(OC)c(OC)c(OC)c2)C1
[2]
  IC50: > 10 µM
[3]
  IC50: > 10 µM
[5]
  IC50: > 10 µM
[9]
  IC50: > 10 µM

## COc1cc(C(=O)c2c(N)sc3c2CCN(C(=O)NC(C)C)C3)cc(OC)c1OC
[2]
  IC50: > 10 µM
[3]
  IC50: > 10 µM
[5]
  IC50: > 10 µM
[9]
  IC50: > 10 µM
